SMILES strings stand for the structures.

The subject of one experiment is HeLa. In words: Transfection activity of compound was tested in human cervical adenocarcinoma (HeLa) cells (Level of luciferase gene expression is expressed as mean of relative light units (RLU) per well). It counts as functional. An outline of the steps: (§1)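 Cationic lipid:DOPE (1:1 molar) films hydrated in PBS pH 7.4 (5 mM cationic lipid), bath-sonicated. pCMV-Luc (CMV-driven firefly luciferase) 1 µg in serum-free CHO-S-SFM mixed with 5 nmol lipid in HBSS, 5–10 min RT. Cells 5×10^4/well seeded 24 h prior; 5 h exposure, then FBS; medium replaced at 24 h; lysed 24 h later; luciferase luminescence (10 s), RLU/well, mean of triplicates.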

The next experiment relates to HEK293. In words: Transfection activity of compound was tested in human embryonic kidney (293) cells (Level of luciferase gene expression is expressed as mean of relative light units (RLU) per well). Format: functional. An outline of the steps:
as §1

Experiment [1] is described as follows: Transfection activity of compound was tested in lewis lung carcinoma (3LL) cells (Level of luciferase gene expression is expressed as mean of relative light units (RLU) per well). Format: functional, cell-based. The conditions noted are these: Mus musculus. The method, boiled down: as §1
The test system of a further experiment is NIH3T3. In words: Transfection activity of compound was tested in murine embryonic fibroblast (NIH3T3) cells (Level of luciferase gene expression is expressed as mean of relative light units (RLU) per well). Format: functional, Mus musculus. An outline of the steps:
as §1

In the case of `C=C1CC[C@H](OC(=O)NCCN(CCN)CCN)C/C1=C/C=C1\CCC[C@]2(C)[C@@H]([C@H](C)/C=C/[C@H](C)C(C)C)CC[C@@H]12.Cl`, the RLU/well in the experiment on HeLa was 540000; with HEK293, 4.8e+07; in experiment [1], 590000; in the experiment on NIH3T3, 1.9e+06.
Taken in the same sequence, the figures for `C=C1CC[C@H](OC(=O)NCCCCN)C/C1=C/C=C1\CCC[C@]2(C)[C@@H]([C@H](C)/C=C/[C@H](C)C(C)C)CC[C@@H]12.Cl` were 930000, 6.3e+07, 610000 and 2.1e+06.
On to `C=C1CC[C@H](OC(=O)NCC[N+](C)(C)C)C/C1=C/C=C1\CCC[C@]2(C)[C@@H]([C@H](C)/C=C/[C@H](C)C(C)C)CC[C@@H]12.[I-]`, for which the RLU/well in the experiment on HeLa turned out to be 38000; in the experiment on HEK293 it was 1.6e+06; in experiment [1] it was 4000; with NIH3T3, 180000.
The matching figures for `C=C1CC[C@H](OC(=O)NCCN(C)C)C/C1=C/C=C1\CCC[C@]2(C)[C@@H]([C@H](C)/C=C/[C@H](C)C(C)C)CC[C@@H]12.Cl`: 2.6e+06, 3.9e+06, 800000 and 270000.
Taken in the same sequence, the figures for `C=C1CC[C@H](OC(=O)NCCCCN)C/C1=C/C=C1\CCC[C@]2(C)[C@@H]([C@H](C)CCCC(C)C)CC[C@@H]12.Cl` were 1.7e+06, 4.7e+07, 820000 and 7.8e+06.
The matching figures for `C=C1CC[C@H](OC(=O)NCC[N+](C)(C)C)C/C1=C/C=C1\CCC[C@]2(C)[C@@H]([C@H](C)CCCC(C)C)CC[C@@H]12.[I-]`: 18000, 560000, 5300 and 570000.
Consider `C=C1CC[C@H](OC(=O)NCCN(CCN)CCN)C/C1=C/C=C1\CCC[C@]2(C)[C@@H]([C@H](C)CCCC(C)C)CC[C@@H]12.Cl`, for which the RLU/well in the experiment on HeLa stood at 1.4e+06; in the experiment on HEK293, 3.2e+07; in experiment [1], 150000; in the experiment on NIH3T3, 690000.
Consider `C=C1CC[C@H](OC(=O)NCCN(C)C)C/C1=C/C=C1\CCC[C@]2(C)[C@@H]([C@H](C)CCCC(C)C)CC[C@@H]12.Cl`, for which the RLU/well in the experiment on HeLa was 290000; in the experiment on HEK293, 1.1e+06; in experiment [1], 220000; with NIH3T3, 120000.

(Values after ChEMBL document CHEMBL1133351, “Synthesis and evaluation of vitamin D-based cationic lipids for gene delivery in vitro” (2000).)
